# Activity calls are given as the source filed them. The rule behind the calls is not given here.
# Experiments:
# [1] = biological target: Cellular tumor antigen p53 (Homo sapiens) (UniProt P04637); test: Activation of p53 in human T24 cells assessed as increase in p21 level up to 10 uM after 24 hrs by Western blot analysis; assay type: cell-based
# Method in brief: (§1)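 T24 cells, 3 × 10^5 per well, grown to 85−95% confluence, then exposed to 0−10 μM for 24 h. Whole-cell extracts in sample buffer run on SDS-polyacrylamide gels and transferred to nitrocellulose. Blots probed with primary antibodies and AP-linked anti-rabbit IgG, detected by ECL. Blots stripped and reprobed for β-actin as loading control.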
# T-24 [2] = test: Effect on p53 protein expression in human T24 cells up to 10 uM after 24 hrs by Western blot analysis; assay type: functional, cell-based
# Method in brief: (§2)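 T24 cells (3 × 10^5 per well) grown to 85–95% confluence, then exposed 24 h to 0–10 μM. Whole-cell extracts run on SDS-PAGE and blotted to nitrocellulose. Probed with the indicated antibodies and AP-linked anti-rabbit IgG, with ECL detection. Blots stripped and reprobed for β-actin as loading control.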
# T-24 [3] = test: Induction of apoptosis in human T24 cells assessed as live cells at 1 uM by Annexin V-FITC/propidium iodide based flow cytometric analysis (reference value: 89.5%); assay type: functional
# T-24 [4] = test: Effect on cell cycle distribution in human T24 cells assessed as early apoptotic cells at 5 uM after 1 hr by Annexin V-FITC/propidium iodide staining based FACS analysis relative to control; assay type: functional
# T-24 [5] = test: Effect on p53 expression in human T24 cells up to 10 uM after 24 hrs by Western blot analysis; assay type: functional, cell-based; method in brief: as §2
# J82 [6] = test: Cell cycle arrest in human J82 cells assessed as accumulation at G2 phase at 1 uM after 48 hrs by propidium iodide staining based FACS analysis (reference value: 10.92 %); assay type: functional
# Method in brief: (§3)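 Cells treated with 1−10 μM for 48 h, trypsinized, and fixed in 70% ethanol. Stained with 50 μg/mL propidium iodide and phase distribution analyzed by flow cytometry. Mean ± SD from three independent measurements.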
# T-24 [7] = test: Effect on cell cycle distribution in human T24 cells assessed as late apoptotic cells at 1 uM after 1 hr by Annexin V-FITC/propidium iodide staining based FACS analysis relative to control; assay type: functional
# Mus musculus [8] = test: Toxicity in BALB/C nude mouse xenografted with human HepG2 cells at 6 to 12 mg/kg, ip administered every 2 days for 16 days; assay type: organism-based; conditions: in vivo
# Method in brief: (§4)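 Male BALB/C nude mice with HepG2 flank xenografts, n = 6/group. Given ip 6 or 12 mg/kg every 2 days in 5% DMSO/saline; vehicle and HCPT 6 mg/kg as controls. Clinical signs, food intake and body weight monitored; tumour size and weight measured three times weekly.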
# T-24 [9] = test: Effect on light absorption in human T24 cells up to 10 uM after 1 hr at 490 nanometer; assay type: functional, cell-based
# Method in brief: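 T24 cells treated at 1−10 μM for 1 h, then absorbance read at 490 nm to check for interference with the MTT read-out.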
# Mus musculus [10] = test: Toxicity in BALB/C nude mouse xenografted with human HepG2 cells assessed as change in body weight at 6 mg/kg, ip administered every 2 days for 16 days; assay type: organism-based; conditions: in vivo
# Method in brief: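 HepG2-xenografted male BALB/C nude mice treated ip at 6 mg/kg every 2 days; vehicle was 5% DMSO in saline. Body weight recorded three times weekly and at the end of treatment.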
# J82 [11] = test: Cell cycle arrest in human J82 cells assessed as accumulation at G1 phase at 1 uM after 48 hrs by propidium iodide staining based FACS analysis (reference value: 42.29 %); assay type: functional; method in brief: as §3
# HeLa = test: Antiproliferative activity against human HeLa cells by MTT assay; assay type: functional, cell-based
# Method in brief: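 Cell lines cultured in RPMI 1640 with 10% FBS. Viability read by MTT (5 mg/mL, 4 h at 37 °C), with formazan dissolved in DMSO and absorbance taken at 490 nm. Viability (%) = A490 treated / A490 control × 100. IC50 taken from dose-response curves, from three independent experiments each run in triplicate.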
# T-24 [12] = test: Effect on Bcl-2 expression in human T24 cells up to 10 uM after 24 hrs by Western blot analysis; assay type: functional, cell-based; method in brief: as §1
# T-24 [13] = test: Effect on cell cycle distribution in human T24 cells assessed as early apoptotic cells at 10 uM after 1 hr by Annexin V-FITC/propidium iodide staining based FACS analysis relative to control; assay type: functional
# T-24 [14] = test: Induction of apoptosis in human T24 cells assessed as activation of caspase-3 at 5 uM by FITC-DEVD-FMK based flow cytometric analysis (reference value: 2.8%)
# T-24 [15] = test: Antiproliferative activity against human T24 cells harboring p53 siRNA up to 5 uM after 48 hrs by MTT assay; assay type: functional, cell-based
# Method in brief: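 T24 cells pre-exposed to p53-siRNA or scrambled RNA for 24 h, then treated with a concentration series for 48 h. Proliferation measured by MTT read at 490 nm, expressed as % of control absorbance.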
# T-24 [16] = test: Induction of apoptosis in human T24 cells by Annexin V-FITC/propidium iodide based flow cytometric analysis; assay type: functional, cell-based
# J82 [17] = test: Cell cycle arrest in human J82 cells assessed as accumulation at G1 phase at 10 uM after 48 hrs by propidium iodide staining based FACS analysis (reference value: 42.29 %); assay type: functional; method in brief: as §3
# T-24 [18] = test: Effect on Bcl-xl protein expression in human T24 cells at 1 to 10 uM after 24 hrs by Western bot method; assay type: functional, cell-based; method in brief: as §1
# [19] = biological target: Cellular tumor antigen p53 (Homo sapiens) (UniProt P04637); test: Induction of phospho-p53 accumulation in human T24 cells assessed as disruption of Bak-Bcl-xl interaction up to 10 uM by coimmunoprecipitation assay; assay type: cell-based
# T-24 [20] = test: Induction of apoptosis in human T24 cells assessed as activation of caspase-3 at 1 uM by FITC-DEVD-FMK based flow cytometric analysis (reference value: 2.8%)
# T-24 [21] = test: Induction of apoptosis in human T24 cells assessed as late apoptotic cells at 10 uM by Annexin V-FITC/propidium iodide based flow cytometric analysis (reference value: 0.193%); assay type: functional
# T-24 [22] = test: Induction of apoptosis in human T24 cells assessed as activation of caspase-3 at 10 uM by FITC-DEVD-FMK based flow cytometric analysis (reference value: 2.8%)
# T-24 [23] = test: Cell cycle arrest in human T24 cells assessed as accumulation at S/G2 phase at 1 to 10 uM after 48 hrs by propidium iodide staining based FACS analysis; assay type: functional; method in brief: as §3
# T-24 [24] = test: Effect on cell cycle distribution in human T24 cells assessed as live cells at 5 uM after 1 hr by Annexin V-FITC/propidium iodide staining based FACS analysis (reference value: 98.3%); assay type: functional
# T-24 [25] = test: Effect on cell cycle distribution in human T24 cells assessed as late necrotic cells at 10 uM after 1 hr by Annexin V-FITC/propidium iodide staining based FACS analysis (reference value: 1.71%); assay type: functional
# [26] = biological target: Cellular tumor antigen p53 (Homo sapiens) (UniProt P04637); test: Activation of p53 in human T24 cells assessed as increase in cyclinE-CDK2 complex formation up to 10 uM after 24 hrs by Western blot analysis; assay type: cell-based; method in brief: as §1
# Mus musculus [27] = test: Toxicity in BALB/C nude mouse xenografted with human HepG2 cells assessed as effect on food consumption at 6 to 12 mg/kg, ip administered every 2 days for 16 days; assay type: organism-based; conditions: in vivo; method in brief: as §4
# Sequence of Cellular tumor antigen p53 (Homo sapiens) (P04637 whole entry, looked up): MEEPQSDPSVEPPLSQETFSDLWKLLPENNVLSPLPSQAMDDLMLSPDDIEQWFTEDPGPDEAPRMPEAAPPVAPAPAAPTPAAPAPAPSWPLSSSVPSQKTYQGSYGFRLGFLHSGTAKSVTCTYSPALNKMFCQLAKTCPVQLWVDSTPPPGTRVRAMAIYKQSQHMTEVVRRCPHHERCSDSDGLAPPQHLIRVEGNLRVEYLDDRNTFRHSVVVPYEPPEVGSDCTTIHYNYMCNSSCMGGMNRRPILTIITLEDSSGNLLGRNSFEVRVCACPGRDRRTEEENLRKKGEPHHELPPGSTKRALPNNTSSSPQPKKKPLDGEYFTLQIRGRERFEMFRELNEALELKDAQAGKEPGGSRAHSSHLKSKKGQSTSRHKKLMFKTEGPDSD
smiles,measurement,setting,value
CN(C)CCNc1nn2c(=O)c3cc(Br)ccc3nc2c2ccccc12,Activity,[1],Active
same,Activity,T-24 [2],inactive
same,Activity,T-24 [3],83.7%
same,Activity,T-24 [4],0%
same,Activity,T-24 [5],inactive
same,Activity,J82 [6],12%
same,Activity,T-24 [7],0%
same,Activity,Mus musculus [8],Non-Toxic
same,Activity,T-24 [9],inactive
same,Activity,Mus musculus [10],Non-Toxic
same,Activity,J82 [11],48.49%
same,IC50,HeLa,6.1 µM
same,Activity,T-24 [12],inactive
same,Activity,T-24 [13],0%
same,Activity,T-24 [14],17.6%
same,Activity,T-24 [15],inactive
same,Activity,T-24 [16],Dose-dependent effect
same,Activity,J82 [17],12.13%
same,Activity,T-24 [18],inactive
same,Activity,[19],Active
same,Activity,T-24 [20],7%
same,Activity,T-24 [21],40.7%
same,Activity,T-24 [22],50%
same,Activity,T-24 [23],Active
same,Activity,T-24 [24],89.4%
same,Activity,T-24 [25],13.4%
same,Activity,[26],Active
same,Activity,Mus musculus [27],Non-Toxic
